Measured values reported in PubChem BioAssay AID624268 (The Scripps Research Institute Molecular Screening Center, 2012).
The campaign covered roughly 360,000 compounds. About 1,500 (0.42%) were called active.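 How the source made its calls: active means inhibition above a per-plate cutoff of the control wells' mean inhibition plus 3 SD (cut at about 5.5% in these data); inactive means the rest.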 The sample as a whole holds a higher share of actives than the screen did.

These compounds were tested on methionyl-tRNA synthetase (Trypanosoma brucei brucei) (assay: T. brucei MetRS inhibitors, primary screen, biochemical, luminescence (AID 624268;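 further: 0% = DMSO wells median and 100% = median of wells with control inhibitor compound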)). Conditions: purified T. brucei MetRS, ATP depletion, Kinase-Glo luminescence; at 11.9 µM; stronger effect = higher value.
Procedure, shortened: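 Assay system: T. brucei methionyl-tRNA synthetase, purified | Medium: HEPES buffer with MgCl2, KCl, DTT, spermine, BSA, pyrophosphatase | Compound: 11.9 µM single point | Incubation: 15 min enzyme-compound preincubation, 2 h reaction, 10 min detection, 25 °C | Measured by: Kinase-Glo luciferase luminescence reporting remaining unconsumed ATP | Measure: % inhibition normalized to control-well medians | Replication: Singlicate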
In the case of `COCCN1C(=O)N(c2ccc(Cl)cc2)C(=O)C1CC(=O)Nc1cc(OC)cc(OC)c1` (centres undefined), the inhibition is reported as 0.28% (inactive).
For `Cc1ccc(S(=O)(=O)N(C)C)cc1NC(=O)c1ccc(-n2cncn2)c([N+](=O)[O-])c1`, the inhibition was 41% (active).
For `Brc1cnc2ccccc2c1N1CCCCC1`, the inhibition was -0.62% (inactive).
For `CCO[C@@H]1OC(C(=O)NCc2nc3ccccc3[nH]2)=C[C@H](C2CCCCC2)[C@H]1CCCO`, the inhibition was 15.3% (active).
In the case of `NC(=O)c1ccc(-c2csnn2)cc1`, the inhibition is reported as -0.49% (inactive).
`O=C(CSc1nc2ccccc2[nH]1)N/N=C/C=C\c1ccccc1[N+](=O)[O-]` was tested, and the inhibition was 9.68% (active).
`CCN1CCCC1CNC(=O)Cn1cnc2ccc(S(=O)(=O)N3CCC(C)CC3)cc2c1=O` (centres undefined) was tested, and the inhibition was -0.14% (inactive).
For `CCOc1ccc(NC(=O)CC2C(=O)N(c3ccccc3)C(=O)N2CCOC)cc1` (centres undefined), the inhibition was 0.31% (inactive).
In the case of `O=C(/C=C/c1cccs1)c1cc(Cl)ccc1OC(=O)N1CCOCC1`, the inhibition is reported as -0.94% (inactive).
In the case of `C[C@H]1CN([C@@H](C)CO)C(=O)c2cc(-c3ccccc3F)cnc2O[C@H]1CN(C)C(=O)C1CCOCC1`, the inhibition is reported as -1.85% (inactive).
For `CSCC[C@H](NC(=O)NCc1cccs1)C(=O)O`, the inhibition was 2.05% (inactive).
For `Cc1ccc(CNC(=O)CSc2nnc3c(n2)[nH]c2ccc(F)cc23)cc1`, the inhibition was 15.6% (active).
In the case of `CN(CC(=O)NCc1ccc2c(c1)OCO2)CC(=O)Nc1ccc(F)c(F)c1F`, the inhibition is reported as -0.42% (inactive).
For `CCOC(=O)CC1=CC(=O)Nc2ccccc2N1`, the inhibition was -0.37% (inactive).
With `Cc1ccc(C(=O)Nc2ccc(C)c(S(=O)(=O)N(C)C)c2)s1` the inhibition was -0.69% (inactive).
For `O=c1cnnc(Nc2ccccc2F)[nH]1`, the inhibition was 0.6% (inactive).
For `CCOC(=O)CN(C(=O)CN1CCOCC1)c1ccc(Br)cc1`, the inhibition was -1.11% (inactive).
For `CN(C(=O)CSc1nnc(-c2ccc3c(c2)OCO3)o1)C1CCS(=O)(=O)C1` (centres undefined), the inhibition was -0.28% (inactive).
In the case of `Cc1ccc(C2CC(c3cccc(Br)c3)n3nc(N)nc3N2)cc1` (centres undefined), the inhibition is reported as -0.23% (inactive).
In the case of `NC(=S)NN=Cc1ccc(OC(=O)COc2cc(Cl)c(Cl)cc2Cl)cn1`, the inhibition is reported as 0.02% (inactive).
In the case of `Clc1ccc(-c2cc(-c3ccccn3)on2)c(Cl)c1`, the inhibition is reported as 0.55% (inactive).
`COc1ccc(S(=O)(=O)N2CCOC2CNC(=O)C(=O)NCc2ccncc2)cc1C` (centres undefined) was tested, and the inhibition was -0.16% (inactive).
For `CCOC(=O)C(=CNNc1ccsc1C(=O)OC)C(=O)OCC`, the inhibition was 0.74% (inactive).
In the case of `COc1ccc(-c2[nH]ncc2/C=N/NC(=O)c2cc(Br)ccc2O)c(OC)c1`, the inhibition is reported as 5.88% (active).
`Cc1cc(Nc2cccc(F)c2)n2ncnc2n1` was tested, and the inhibition was 0.76% (inactive).
In the case of `CCN1CCN(c2ccc([N+](=O)[O-])cc2C(=O)c2ccc(Cl)cc2)CC1`, the inhibition is reported as -0.26% (inactive).
For `CC1CN(S(=O)(=O)c2cccc(C(F)(F)F)c2)CN1C(=O)N1CCOCC1` (centres undefined), the inhibition was -0.97% (inactive).
In the case of `Cc1ccc(S(=O)(=O)c2c[nH]c3ccc(Cl)cc3c2=O)cc1`, the inhibition is reported as 40.4% (active).
`OCC1(CCc2ccccc2)CCN(Cc2ccc3nsnc3c2)CC1` was tested, and the inhibition was 0.28% (inactive).
In the case of `O=C1CSc2ccc(C(=O)NCc3ccccn3)cc2N1`, the inhibition is reported as -0.41% (inactive).
In the case of `O=C(/C(=N\O)n1cncn1)c1ccc(Br)cc1Br`, the inhibition is reported as 17.9% (active).
In the case of `O=C(Cc1ccc(S(=O)(=O)N2CCOCC2)s1)NCCOc1ccccc1F`, the inhibition is reported as -0.22% (inactive).
`O=C(COC(=O)CCCSc1nc2ccccc2[nH]1)Nc1ccc(Oc2ccccc2)cc1` was tested, and the inhibition was -0.54% (inactive).
With `COC(=O)CN1C(=O)[C@H]2[C@@H](/C=C/c3ccccc3)N3C(=O)CN(CC4CC4)C(=O)[C@@]3(Cc3ccccc3)[C@H]2C1=O` the inhibition was -0.4% (inactive).
For `Cc1csc(=O)n1CCC(=O)OCC(=O)NNC(=O)c1ccc(Br)cc1`, the inhibition was -0.33% (inactive).
With `COc1ccc(CCN2CC(C(=O)OCC(=O)NCc3ccccc3Cl)CC2=O)cc1OC` (centres undefined) the inhibition was 0.43% (inactive).
In the case of `COc1cccc(CC2(CO)CCN(Cc3cnc(-c4cccc(C)c4)nc3)CC2)c1`, the inhibition is reported as -0.01% (inactive).
For `CCOc1ccc(C(=O)Nc2cc(Cl)ccc2-n2cncn2)cc1OC`, the inhibition was -0.61% (inactive).
With `O=C(CCC1CCCCC1)Nc1cc(C(F)(F)F)ccc1N1CCOCC1` the inhibition was 0.04% (inactive).
